The nature of series [1]: Mean relative potency is the ratio of potencies of 'Ac-(Cha)RAMASL-NH2' and compound to inhibit MHC class II DRB1*0401. Summed up:
(§1)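 Scintillation proximity competition assay. Test compounds competed against the radioligand, and bound counts were read by scintillation. Ac-(Cha)RAMASL-NH2 was run as standard competitor in every run. Potency is the ratio of standard IC50 to compound IC50.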

Series [2] relates to T-cell. Briefly: T-cell inhibitory potency relative to the IC50 of a(Cha)AAAKTAAAAa-NH2 iMHC class II DRB1*0101. The format is functional, Homo sapiens.
Series [3] deals with T-cell. Briefly: T-cell inhibitory potency relative to the IC50 of a(Cha)AAAKTAAAAa-NH2 in MHC class II DRB1*0401. The format is functional, Homo sapiens.
A short description of series [4]: Mean relative potency is the ratio of potencies of 'Ac-(Cha)RAMASL-NH2' and compound to inhibit MHC class II DRB1*0101. Summed up: as §1
The target in series [5] is Cathepsin B (Bos taurus) (UniProt P07688). Briefly: Percent of original compound remaining with cathepsin B after incubation for 4 hrs was determined by HPLC.
A short description of series [6]: Degradation half-time was evaluated. Format: ADME. An outline of the steps:
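Each test peptide at 1.0 mg/mL in pH 6.0 phosphate buffer (88 mM KH2PO4, 12 mM Na2HPO4, 1.33 mM EDTA, 2.0 mM cysteine, internal standard) was prewarmed to 32 °C. Cathepsin B was preactivated 5 min at 37 °C and added at 0.3 U per micromole of compound. Half-time from ln(A0 − A) vs time, t1/2 = 0.693/k.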

The nature of series [7]: Mean relative potency is the ratio of potencies of 'Ac-(Cha)RAMASL-NH2' and compound, to inhibit MHC class II DRB1*0404. An outline of the steps: as §1
A short description of series [8]: Mean relative potency is the ratio of potencies of 'Ac-(Cha)RAMASL-NH2' and compound, to inhibit MHC class II DRB1*0101. Summed up: as §1
The nature of series [9]: Mean relative potency is the ratio of potencies of 'Ac-(Cha)RAMASL-NH2' and compound, to inhibit MHC class II DRB1*0401. An outline of the steps: as §1

The structures appear in SMILES notation. Starred links: 1 amine or outer side, 2 acyl side, 3 side chain; linkers in the order of their positions; H or OH if unused. Non-standard residues stand in square brackets, D forms with d. Residues, ends and D or L forms follow the SMILES beside them. ξ: configuration not given here. Haic = O=C1[C@@H](N[*:1])CCc2cccc3c2N1[C@H](C(=O)[*:2])C3; X1 = O=C([C@@H]1C(c2ccccc2)CCN1[*:1])[*:2]; NMePhg = CN[C@H](C(=O)O)c1ccccc1; Tic = O=C(O)[C@@H]1Cc2ccccc2CN1; Cha = N[C@@H](CC1CCCCC1)C(=O)O; NMeL = CN[C@@H](CC(C)C)C(=O)O; ξTle = CC(C)(C)C(N)C(=O)O; NMeA = CN[C@@H](C)C(=O)O; ξNMeA = CNC(C)C(=O)O

Consider `CC(=O)N[C@@H](CC1CCCCC1)C(=O)N[C@@H](CCCN=C(N)N)C(=O)N(C)[C@@H](C)C(=O)N[C@H]1CCc2cccc3c2N(C1=O)[C@H](C(=O)N[C@@H](CO)C(=O)N(C)[C@@H](CC(C)C)C(N)=O)C3` (Ac-[Cha]R[NMeA][Haic]S[NMeL]-NH2), for which the figures for the Mean relative potency in series [1] and in series [4] were 0.18 and 0.03, respectively. In addition, the T-cell inhibition in series [2] is under 0.04; in series [3], 2.32. For the same molecule, the % remaining in [5] came out at 106%.

As usually defined, the half-life is how long it takes for the measured level to halve. The low end stands for fast loss, the high end for slow loss. Regarding `CSCC[C@H](NC(=O)[C@H](C)N(C)C(=O)[C@H](CCCN=C(N)N)NC(=O)[C@H](CC1CCCCC1)NC(C)=O)C(=O)N(C)[C@@H](C)C(=O)N[C@@H](CO)C(=O)N(C)[C@@H](CC(C)C)C(N)=O` (Ac-[Cha]R[NMeA]M[NMeA]S[NMeL]-NH2), the half-life in [6] is 10700 min. The % remaining in series [5] stood at 99%.

Turning to `CC(=O)N[C@@H](CC1CCCCC1)C(=O)N[C@@H](CCCN=C(N)N)C(=O)N(C)[C@H](C(=O)N[C@H]1CCc2cccc3c2N(C1=O)[C@H](C(=O)N[C@@H](CO)C(=O)N(C)C(C)C(N)=O)C3)c1ccccc1` (stereo partly drawn) (Ac-[Cha]R[NMePhg][Haic]S[ξNMeA]-NH2), the results for the Mean relative potency in series [1] and in [4] were 0.37 and 0.01, respectively. In addition, the T-cell inhibition in series [2] is listed as under 0.2; in series [3], 4.6. For the same molecule, the % remaining in series [5] was 141%.

On to `CSCC[C@H](NC(=O)[C@@H](NC(=O)[C@H](CCCN=C(N)N)NC(=O)[C@H](CC1CCCCC1)NC(C)=O)C(C)(C)C)C(=O)N(C)[C@@H](C)C(=O)N[C@@H](CO)C(=O)N[C@H](C(N)=O)C(C)(C)C`, for which the T-cell inhibition in series [2] is 2.9; in series [3], 1.5.

As to `CSCC[C@@H](NC(=O)[C@@H](c1ccccc1)N(C)C(=O)[C@H](CCCN=C(N)N)NC(=O)[C@H](CC1CCCCC1)NC(C)=O)C(=O)N(C)[C@@H](C)C(=O)N[C@@H](CO)C(=O)N[C@H](C(N)=O)C(C)(C)C`, the Mean relative potency in series [1] is 1.27; in series [4] it was 1.64. Also, the % remaining in series [5] came out at 43%.

As to `CC(=O)N[C@@H](CC1CCCCC1)C(=O)N[C@@H](CCCN=C(N)N)C(=O)N(C)[C@H](C(=O)N[C@H]1CCc2cccc3c2N(C1=O)[C@H](C(=O)N[C@@H](CO)C(=O)NC(C(N)=O)C(C)(C)C)C3)c1ccccc1` (stereo partly drawn) (Ac-[Cha]R[NMePhg][Haic]S[ξTle]-NH2), the Mean relative potency in series [1] came to 0.23; in [4], 0.06. Further, the figures for the T-cell inhibition in [2] and in [3] were 2.3 and 3, respectively. Further, the % remaining in series [5] was determined as 126%.

As to `CSCC[C@@H](NC(=O)[C@H]1Cc2ccccc2CN1C(=O)[C@H](CCCN=C(N)N)NC(=O)[C@H](CC1CCCCC1)NC(C)=O)C(=O)N1CCC(c2ccccc2)[C@@H]1C(=O)N[C@@H](CO)C(=O)N(C)[C@@H](C)C(N)=O` (stereo partly drawn), the Mean relative potency stood at 0.63 in series [1] and 0.84 in [4]. The T-cell inhibition in [2] is 6.9; in series [3], 4.6. In [5], the % remaining came to 98%.

Turning to `CSCC[C@H](NC(=O)[C@H](C)NC(=O)[C@H](CCCN=C(N)N)NC(=O)[C@H](CC1CCCCC1)NC(C)=O)C(=O)N[C@@H](C)C(=O)N[C@@H](CO)C(=O)N[C@@H](CC(C)C)C(N)=O` (Ac-[Cha]RAMASL-NH2), the Mean relative potency in series [7], in series [8] and in [9] was 1 in each case. Besides, the T-cell inhibition in [2] was determined as 0.12; in series [3] it was 0. The same molecule yielded a half-life in series [6] of 3 min. In addition, the % remaining in [5] stood at 0%.

Regarding `CSCC[C@@H](NC(=O)[C@@H](c1ccccc1)N(C)C(=O)[C@H](CCCN=C(N)N)NC(=O)[C@H](CC1CCCCC1)NC(C)=O)C(=O)N[C@@H](C)C(=O)N[C@@H](CO)C(=O)N[C@H](C(N)=O)C(C)(C)C`, the values for the Mean relative potency in series [1] and in series [4] were 2.02 and 1.15, respectively. Besides, in series [5], the % remaining is 93%.

Take `CSCC[C@H](NC(=O)[C@H](C)NC(=O)[C@H](CCCN=C(N)N)NC(=O)[C@H](CC1CCCCC1)NC(C)=O)C(=O)N[C@H](C)C(=O)N[C@@H](CO)C(N)=O`: the Mean relative potency was 0.32 in [7], 0.34 in [8] and 1.14 in series [9].

In turn, `CSCC[C@H](NC(=O)[C@H](C)NC(=O)[C@H](CCCN=C(N)N)NC(=O)[C@H](CC1CCCCC1)NC(C)=O)C(=O)N[C@@H](C)C(=O)N[C@@H](CO)C(=O)N(C)[C@@H](CC(C)C)C(N)=O` showed a half-life in series [6] of 4.6 min.

`CSCC[C@H](NC(=O)[C@H](C)NC(=O)[C@H](CCCN=C(N)N)NC(=O)[C@H](CC1CCCCC1)NC(C)=O)C(=O)N(C)[C@@H](C)C(=O)N[C@@H](CO)C(=O)N(C)[C@@H](CC(C)C)C(N)=O` (Ac-[Cha]RAM[NMeA]S[NMeL]-NH2) came in with a half-life in series [6] of 4.8 min. In addition, the % remaining in series [5] turned out to be 0%.

`CC(=O)N[C@@H](CC1CCCCC1)C(=O)N[C@@H](CCCN=C(N)N)C(=O)N(C)[C@H](C(=O)N[C@H]1CCc2cccc3c2N(C1=O)[C@H](C(=O)N[C@@H](CO)C(=O)N(C)[C@@H](CC(C)C)C(N)=O)C3)c1ccccc1` (Ac-[Cha]R[NMePhg][Haic]S[NMeL]-NH2): the values for the Mean relative potency in series [1] and in [4] were 0.11 and 0.01, respectively. For the same molecule, the T-cell inhibition in series [2] stood at 0.1; in series [3] it was 1. Also, in series [5], the % remaining was found to be 95%.

`CSCC[C@H](NC(=O)[C@H](c1ccccc1)N(C)C(=O)[C@H](CCCN=C(N)N)NC(=O)[C@H](CC1CCCCC1)NC(C)=O)C(=O)N(C)[C@@H](C)C(=O)N[C@@H](CO)C(=O)N[C@H](C(N)=O)C(C)(C)C`: the T-cell inhibition was 7.8 in [2] and 2.5 in [3].

Turning to `CSCC[C@H](NC(=O)[C@H](C)NC(=O)[C@H](CCCN=C(N)N)NC(=O)[C@H](CC1CCCCC1)NC(C)=O)C(N)=O` (Ac-[Cha]RAM-NH2), the Mean relative potency turned out to be 0.005 in series [7], 0.05 in series [8] and 0.01 in series [9].

With `CSCC[C@H](NC(=O)[C@H](C)NC(=O)[C@H](CCCN=C(N)N)NC(=O)[C@H](CC1CCCCC1)NC(C)=O)C(=O)N(C)[C@@H](C)C(=O)N[C@@H](CO)C(=O)N[C@@H](CC(C)C)C(N)=O` (Ac-[Cha]RAM[NMeA]SL-NH2), the Mean relative potency in [8] is 1.22; in series [9], 0.6. The molecule further had a half-life in series [6] of 7.3 min. In series [5], the % remaining stood at 0%.

As for `CSCC[C@H](NC(=O)[C@H](C)NC(=O)[C@H](CCCN=C(N)N)NC(=O)[C@H](CC1CCCCC1)NC(C)=O)C(=O)N[C@H](C)C(N)=O`, the Mean relative potency in [7] was determined as 0.03; in series [8], 0.25; in [9], 0.07.

Regarding `CSCC[C@H](NC(=O)[C@@H]1Cc2ccccc2CN1C(=O)[C@H](CCCN=C(N)N)NC(=O)[C@H](CC1CCCCC1)NC(C)=O)C(=O)N(C)[C@@H](C)C(=O)N[C@@H](CO)C(=O)N(C)[C@@H](C)C(N)=O`, the T-cell inhibition in series [2] came to 0.86; in series [3], 1.5.

As to `CC(=O)N[C@@H](CC1CCCCC1)C(=O)N[C@@H](CCCN=C(N)N)C(=O)N[C@@H](C)C(N)=O`, the Mean relative potency in [7], in [8] and in series [9] was 0 throughout.

Take `CSCCC(NC(=O)[C@H]1Cc2ccccc2CN1C(=O)[C@H](CCCN=C(N)N)NC(=O)[C@H](CC1CCCCC1)NC(C)=O)C(=O)N(C)[C@@H](C)C(=O)N[C@@H](CO)C(=O)N(C)[C@@H](C)C(N)=O` (stereo partly drawn): the Mean relative potency in series [1] amounted to 1.05; in [4] it was 0.89. Further, in [5], the % remaining was 99%.

Take `CC(=O)N[C@@H](CC1CCCCC1)C(=O)N[C@@H](CCCN=C(N)N)C(=O)N1Cc2ccccc2C[C@H]1C(=O)N[C@H]1CCc2cccc3c2N(C1=O)[C@H](C(=O)N[C@@H](CO)C(=O)N(C)[C@@H](C)C(N)=O)C3` (Ac-[Cha]R[Tic][Haic]S[NMeA]-NH2): the Mean relative potency in series [1] is 0.27; in [4], 0.12. For the same molecule, the T-cell inhibition in [2] worked out at 0.2; in [3] it was 0.7. Also, in series [5], the % remaining came to 109%.

Regarding `CSCC[C@@H](NC(=O)[C@H](NC(=O)[C@H](CCCN=C(N)N)NC(=O)[C@H](CC1CCCCC1)NC(C)=O)C(C)(C)C)C(=O)N(C)[C@@H](C)C(=O)N[C@@H](CO)C(=O)N[C@H](C(N)=O)C(C)(C)C`, the Mean relative potency in series [1] amounted to 0.38; in series [4], 0.29. The % remaining in series [5] was 97%.

Turning to `CSCC[C@H](NC(=O)[C@H](C)N(C)C(=O)[C@H](CCCN=C(N)N)NC(=O)[C@H](CC1CCCCC1)NC(C)=O)C(=O)N1CCC(c2ccccc2)[C@H]1C(=O)N[C@@H](CO)C(=O)N(C)[C@@H](C)C(N)=O` (stereo partly drawn) (Ac-[Cha]R[NMeA]M[X1]S[NMeA]-NH2), the T-cell inhibition in [2] is 3.7; in [3], 1.2.

For the origin of these results see ChEMBL document CHEMBL1133693, “Peptide and peptide mimetic inhibitors of antigen presentation by HLA-DR class II MHC molecules. Design, structure-activity relationships, and X-ray crystal structures” (J Med Chem, 2000).
